Published values pooled from the literature.
Protocols differ between the studies behind these lines.
Target: Calcium/calmodulin-dependent protein kinase type II subunit beta (CAMK2B, Homo sapiens, UniProt Q13554)

| Structure (SMILES) | assay | setting | remaining binding [%] |
| --- | --- | --- | --- |
| O=C(O)[C@@H]1[C@@H](Cn2nnc3ccccc3c2=O)CC[C@H]1C(=O)c1ccc(OCCC2CCOCC2)cc1 | cell-free assay, competition with immobilised ligand | 1 µM | 100 |
| COc1cnc(Nc2cccc(S(N)(=O)=O)c2)nc1N1CCN(c2ccccc2)CC1 | binding, competition with immobilised ligand | 1 µM | 83 |
| F[C@@H]1CCN(c2nccc(-c3cnn4ncccc34)n2)C1 | binding | 1 µM | 100 |
| O=C(Nc1c[nH]nc1C(=O)NC1CCNCC1)c1cc(F)cc(F)c1 | binding, competition with immobilised ligand | 1 µM | 100 |
| O=C(c1ccc(Nc2nccc(-c3cc4ccccc4s3)n2)cc1)N1CCC(N2CCCC2)CC1 | binding, competition with immobilised ligand | 1 µM | 100 |
| c1cncc(-c2cccc(Nc3nccc(NC4CCCCC4)n3)c2)c1 | binding, competition with immobilised ligand | 10 µM | 94 |
| CCN1CCN(Cc2ccc(C(=O)Nc3ccc(C)c(Oc4ccc5c(c4)CC(=O)N5)c3)cc2C(F)(F)F)CC1 | binding, competition with immobilised ligand | 1 µM | 100 |
| C[C@@H]1CCN(c2nccc(-c3cnn4ncccc34)n2)C1 | binding | 1 µM | 78 |
| c1ccc(N2CCN(Cc3nc4ccccc4[nH]3)CC2)nc1 | cell-free assay, competition with immobilised ligand | 1 µM | 100 |
| CN(C)c1nccc(-c2cnc3ncccn23)n1 | binding | 1 µM | 89 |
| C[C@@H](c1ccc(-n2cnc3c(N)ncnc32)cc1)N1CCc2nn(C)c(Cc3ccccc3)c2C1=O | binding, competition with immobilised ligand | 0.1 µM | 98 |
| COc1ncc2cc3ccccc3nc2c1C#N | cell-free assay, competition with immobilised ligand | 5 µM | 87 |
| O=C(NCCCN1CCOCC1)c1ccc(Nc2ncc(Cl)c(-c3ccc(Cl)s3)n2)cc1 | binding, competition with immobilised ligand | 1 µM | 79 |
| C[C@H](NC(=O)c1cnc2n1[C@](C)(Cc1ccc(C#N)cc1)C(=O)N2c1cc(Cl)c(F)c(Cl)c1)C(=O)NC1(c2ccccn2)CC1 | cell-free assay, competition with immobilised ligand | 1 µM | 100 |
| N[C@@H]1CCN(c2nccc(-c3cnn4ncccc34)n2)C1 | binding | 1 µM | 100 |
| C[C@@H](c1cccc(C#N)c1)n1cc(Cl)cc(C(N)=O)c1=N | cell-free assay, competition with immobilised ligand | 1 µM | 100 |
| c1cnn2ncc(-c3ccnc(N4CCC45COC5)n3)c2c1 | binding | 1 µM | 66 |
| Cn1nc(C(=O)NCc2ccc(C(=O)O)cc2)cc1-c1ccc2[nH]ccc2c1 | cell-free assay, competition with immobilised ligand | 0.1 µM | 91 |
| Cc1cnc(Nc2ccc(C(=O)N3CCC(N4CCCC4)CC3)cc2)nc1-c1cc2ccccc2s1 | binding, competition with immobilised ligand | 1 µM | 90 |
| CN(C)c1ncc(F)c(-c2cnn3ncccc23)n1 | binding | 1 µM | 65 |
| FC(F)(F)c1ccc2c(c1)nc(-c1cccnc1)n2C1CC1 | cell-free assay, competition with immobilised ligand | 1 µM | 100 |
